Screening data (PubChem)
SIAE inh: blocks human sialic acid acetylesterase | inhibition, % at 9.66 µM | AID 1053197 | 0.69% of 370,000 active | SIAE FP-Rh probe binding, fluorescence polarization;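 active = inhibition above a cutoff: mean of compounds within the control limits plus 3 SD of those, cut at about 17% in these data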;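 also: 0% = plate median of compound wells and 100% = probe without SIAE protein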
HTRA1 inh: inhibitors of human serine peptidase HTRA1; recombinant HTRA1, FP-rhodamine activity-based probe, fluorescence polarization; inhibition, % at 5.96 µM; 0.5% of 340,000 active; AID 504803; in the data active = inhibition above about 36%;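 also: 0% = enzyme with DMSO and 100% = wells lacking enzyme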
TCR CD3 inh: blocks the human TCR-CD3 interaction. 0.37% of 360,000 active. inhibition, % at 9.4 µM. TAMRA-labeled TCR probe fluorescence, biochemical. AID 651800;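 also: recombinant mutant TCR 2C K166C tagged with TAMRA read by polarization; 0% = receptor in buffer alone and 100% = receptor with positive control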
mABHD4 FP: inhibitors of mouse ABHD4 | 0.54% of 370,000 active | purified mABHD4, FP-Rh probe fluorescence polarization | AID 720543 | Q8VD66 | inhibition, % at 8.92 µM;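 active = inhibition exceeding the mean over every tested compound plus 3 SD, cut at about 30% in these data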;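 also: 0% = plate median of compound wells and 100% = S159A mutant with DMSO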
Target sequence (Q8VD66 whole entry, looked up): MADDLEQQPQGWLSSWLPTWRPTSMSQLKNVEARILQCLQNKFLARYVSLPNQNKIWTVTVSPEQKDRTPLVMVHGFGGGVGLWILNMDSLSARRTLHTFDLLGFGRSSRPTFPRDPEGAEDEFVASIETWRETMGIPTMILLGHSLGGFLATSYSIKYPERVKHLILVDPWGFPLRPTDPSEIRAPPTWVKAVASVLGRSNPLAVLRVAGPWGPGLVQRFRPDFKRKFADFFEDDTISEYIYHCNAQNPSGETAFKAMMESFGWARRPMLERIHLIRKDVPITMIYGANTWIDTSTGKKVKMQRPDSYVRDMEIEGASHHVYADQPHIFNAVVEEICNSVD
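System: mouse ABHD4 enzyme, wild type / Medium: HEPES pH 7.0, NaCl, Pluronic buffer / Reagent: FP-Rh activity-based fluorescent probe / Control set: S159A mutant high control, sample median low control / Detection: fluorescence polarization with parallel and perpendicular emission, 525/598 nm / Schedule: 45 min + 60 min at 25 °C / Compound dosing: 8.92 µM, single dose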
PRMT1 inh: PRMT1 (human) inhibition, primary screen; recombinant PRMT1, activity-based probe fluorescence polarization; 1.3% of 370,000 active; Q99873; inhibition, % at 2.79 µM;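 active = inhibition above about 21% made by adding two undisclosed values, limit read from the data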
Target sequence (Q99873 whole entry, looked up): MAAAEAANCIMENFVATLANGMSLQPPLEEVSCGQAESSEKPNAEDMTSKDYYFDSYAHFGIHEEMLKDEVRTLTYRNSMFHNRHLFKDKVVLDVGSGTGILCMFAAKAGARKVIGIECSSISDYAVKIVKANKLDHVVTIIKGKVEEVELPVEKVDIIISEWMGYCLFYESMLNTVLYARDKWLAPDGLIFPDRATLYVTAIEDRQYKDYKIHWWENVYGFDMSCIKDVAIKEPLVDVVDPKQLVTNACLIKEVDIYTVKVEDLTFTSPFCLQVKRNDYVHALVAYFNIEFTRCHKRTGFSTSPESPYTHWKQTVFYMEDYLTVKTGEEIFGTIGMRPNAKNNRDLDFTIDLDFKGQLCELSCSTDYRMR
HTRA1 inh conf: confirmation of human HTRA1 inhibitors. shares compounds with HTRA1 inh. recombinant HTRA1, FP-rhodamine activity-based probe, fluorescence polarization. inhibition, % at 5.96 µM. 66% of 1,600 active. AID 540248;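 active = mean inhibition over three repeats above a set limit taken from the earlier primary screen, cut at about 37% in these data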;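 also: 0% = HTRA1 with DMSO and 100% = wells lacking HTRA1; inhibitors block probe binding so polarization drops and inhibition rises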
BSA probe FL: counter-screen for TCR-CD3 interaction inhibitors: BSA probe; shares compounds with TCR CD3 inh; TAMRA-labeled BSA probe fluorescence counterscreen; inhibition, % at 9.4 µM; 10% of 1,200 active; AID 652035; in the data active = inhibition above about 23%;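 also: 0% = buffer low control and 100% = reference high control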
TCR-CD3 inh conf: confirmation of human TCR-CD3 interaction inhibitors; shares compounds with TCR CD3 inh; TAMRA-labeled TCR probe fluorescence binding assay; inhibition, % at 9.4 µM; 48% of 1,200 active; AID 652036
PRMT1 confirm: PRMT1 (human) inhibition, FP confirmation; shares compounds with PRMT1 inh; recombinant His-PRMT1, activity-based probe fluorescence polarization; inhibition, % at 2.79 µM; 42% of 3,300 active; AID 687036;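 active = mean inhibition across replicates above the hit cutoff derived for the earlier primary screen, cut at about 22% in these data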
ABHD4 confirm: confirmation of mouse ABHD4 inhibitors. shares compounds with mABHD4 FP. purified mABHD4, FP-Rh probe fluorescence polarization. inhibition, % at 8.92 µM. 55% of 1,800 active. AID 720658;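 active = mean inhibition across replicates above the hit cutoff set in the primary screen, cut at about 30% in these data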;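 also: 0% = wild-type ABHD4 with DMSO and 100% = catalytically dead S159A mutant with DMSO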
* = called active by the depositor; . = not tested or not shown. Compounds with a hit are over-represented: about 2.7% of the library has one in this group of screens. Rule as the data show it, unless noted: active = inhibition above about 19%; inactive = the rest.

SMILES	SIAE inh	HTRA1 inh	TCR CD3 inh	mABHD4 FP	PRMT1 inh	HTRA1 inh conf	ABHD4 confirm	others
C=CCn1c(SCC(=O)c2ccc(O)c(O)c2)nnc1-c1ccc(C)cc1	10.8	60.1*	-1.0	33.5*	7.3	66.2*	22.6
C[C@@H]1CCCCO[C@H](CN(C)C(=O)C2CCCCC2)[C@@H](C)CN([C@H](C)CO)C(=O)c2cc(NS(=O)(=O)c3cccs3)ccc2O1	1.7	.	-2.0	-0.7	-0.1	.	.
O=C1CC(N(O)c2ccccc2)C(=O)N1c1cc(Cl)cc(Cl)c1 (centres undefined)	12.4	40.0*	25.1*	45.3*	13.1	35.9	10.1	BSA probe FL=2.8;TCR-CD3 inh conf=2.8
CCc1ccc(/C=C/C(=O)c2cc(Br)ccc(=O)c2O)cc1	12.6	67.4*	-6.6	37.6*	31.5*	66.0*	9.9	PRMT1 confirm=18.5
Cc1ccc(S(=O)(=O)Nc2cc(Cl)c(O)c3ncccc23)cc1	16.9	70.4*	-7.3	48.5*	14.5	54.5*	56.9*
NC(=S)NNc1cccc2cccnc12	5.9	46.4*	19.1*	32.4*	21.0	26.8	52.2*	BSA probe FL=-5.2;TCR-CD3 inh conf=3.3
O=C1c2cc(O)cc(O)c2C(=O)c2c1cc(O)c([C@@H](CO)CCO)c2O	10.1	39.1*	6.1	56.4*	12.7	20.1	51.1*
COC(=O)c1ccccc1NCc1cc(=O)oc2cc(O)c(O)cc12	4.7	65.1*	15.1	39.7*	6.2	46.3*	31.3*
N#CC1=C(N)Oc2cc(N)ccc2C1c1ccc(Cl)cc1 (centres undefined)	-2.7	9.7	-4.5	4.3	2.9	.	.
Cc1[nH]c(=O)[nH]c(=O)c1CCSSCCc1c(C)[nH]c(=O)[nH]c1=O	-2.7	.	-0.2	-9.4	13.8	.	.
CCOC(=O)[C@]12CCC=C1N(Cc1ccc3c(c1)OCO3)C(=O)[C@H](CC(=O)N1CCC(c3ccccc3)CC1)C2	-1.6	.	4.8	-12.8	-2.2	.	.
CCc1nc2c(OCc3ccc(C#N)cc3)cccn2c1N(C)C(=O)c1cccs1	0.8	.	3.0	1.8	-3.5	.	.
Cc1ccccc1NC(=O)O[C@H]1CC[C@@]23CCCN2C(=O)CCC[C@H]3[C@H]1C	12.0	.	.	-1.2	1.3	.	.
C(=N\Nc1nc(-c2ccccc2)cs1)/c1ccncc1	7.7	9.0	2.6	8.1	4.2	.	.
CCN(CC)c1ccc(/C=N/Nc2ccc(C)cc2)c(O)c1	13.3	42.4*	3.5	30.9*	7.3	19.7	31.4*
O=c1cc2c(=O)oc3cc(O)c(O)oc3c2c(O)c1O	12.2	46.7*	25.6*	41.5*	27.0*	38.2*	34.1*	BSA probe FL=-18.7;TCR-CD3 inh conf=19.1*;PRMT1 confirm=31.2*
Cc1ccc2nc(/C(C#N)=C/c3ccc(O)c(O)c3)[nH]c2c1	16.2	66.8*	10.8	54.7*	27.0*	92.0*	52.1*
COCc1cccc(-c2csc(C(O)c3ccccc3)n2)c1 (centres undefined)	-1.2	.	-0.3	6.2	-0.6	.	.
COc1ccc(CN(CCN2CCOCC2)C(=O)c2ccc(F)cc2Cl)cc1OC	-1.7	.	.	-3.6	5.6	.	.
CC(=O)NCc1ccc(OCCCN2CCC(C(O)(c3ccccc3)c3ccccc3)CC2)cc1	-5.1	.	4.3	-9.3	6.5	.	.
Cc1ccc(NC2=NCCC2)cc1Cl	8.4	-5.0	5.3	2.1	-3.7	.	.
Oc1cc(CNC2CCCCC2)c(O)cc1CNC1CCCCC1	2.7	48.3*	6.3	38.0*	12.9	63.9*	55.7*
C=CCn1c(SCC(=O)c2ccc(O)c(O)c2)nnc1-c1ccc(OC)cc1	15.0	55.7*	10.0	37.7*	10.1	79.1*	13.4
NS(=O)(=O)c1ccc(N=Nc2c(O)c(C(=O)O)cc3ccccc23)cc1	8.7	44.5*	-5.1	49.1*	12.4	8.8	19.7
O=C(CCS(=O)(=O)c1ccccc1)Nc1ccc(F)cc1Cl	0.8	.	.	5.0	1.1	.	.
SMILES	SIAE inh	HTRA1 inh	TCR CD3 inh	mABHD4 FP	PRMT1 inh	HTRA1 inh conf	ABHD4 confirm	others
Cc1cc2c(c(=O)o1)[C@@]1(C(=O)N(C)c3cccc(Br)c31)C1=C(CCCC1=O)O2	0.2	.	-1.7	-8.5	1.5	.	.
C=CCOC(=O)C1=C(C)NC(SCC(=O)Nc2nccs2)=C(C#N)C1c1ccc(Cl)cc1 (centres undefined)	-8.9	-41.2	6.9	-14.3	5.5	.	.
Oc1ccc(COCc2ccccc2)c2cccnc12	8.3	33.9	2.5	5.5	0.4	.	.
O=[N+]([O-])c1ccc(C=Nc2ccccc2)cc1	3.1	.	3.6	1.2	0.0	.	.
CC1=C(C(=O)OC(C)C)C(c2cccs2)NC(=S)N1 (centres undefined)	3.0	-7.1	-8.3	-1.1	-1.0	.	.
COc1ccc(N2C3=C(CC4=C2CCCC4=O)C(=O)CCC3)cc1	13.6	76.4*	2.2	59.3*	10.0	67.8*	15.9
Nn1c(SCc2ccc(Br)cc2)nnc1-c1ccccn1	-4.5	1.2	6.4	-2.7	-2.5	.	.
CC(=O)N1CCN(c2ccc(NCc3cccc4ccccc34)cc2)CC1	9.8	36.8*	2.9	29.6*	-1.5	26.1	7.6
Cc1cc(/C=N/Nc2ccc([N+](=O)[O-])cn2)c(C)n1-c1ccc(C(=O)O)cc1	16.6	41.2*	3.0	41.1*	7.6	11.7	59.2*
O=C1Nc2ccccc2-n2nnnc2C1N1CCN(C(=O)C2CCCO2)CC1 (centres undefined)	-0.8	.	7.9	4.7	-4.0	.	.
CCCn1nc([N+](=O)[O-])c(C(C#N)c2nc3ccccc3s2)c(Cl)c1=O (centres undefined)	7.3	76.4*	-1.5	77.9*	28.1*	72.2*	98.1*
O=C(NCc1ccccc1)c1ccc2nc(-c3ccco3)c(-c3ccco3)nc2c1	34.5*	62.9*	21.8*	54.1*	44.5*	21.6	37.9*	BSA probe FL=-10.0;TCR-CD3 inh conf=24.5*
CC(=O)Nc1ccc(S(=O)(=O)NCC(=O)OCC(=O)N2CCCc3ccccc32)cc1	-3.3	4.8	8.7	5.9	0.2	.	.
COc1ccc(Cl)cc1NC(=O)C(C)OC(=O)C1=NNC(=O)CC1 (centres undefined)	-1.1	6.6	-2.1	2.8	2.9	.	.
Cc1cc(N(C)C)ccc1N=Nc1ccc2ncccc2c1	3.3	37.0*	-2.0	45.0*	3.6	37.2*	53.9*
COc1cccc2c1C(=O)c1c(O)c3c(c(O)c1C2=O)C[C@@](O)(C(C)=O)C[C@@H]3O[C@H]1C[C@H](N)[C@H](O)[C@H](C)O1	44.8*	72.2*	161.8*	61.8*	162.5*	74.4*	47.6*	BSA probe FL=183.0*;TCR-CD3 inh conf=150.3*;PRMT1 confirm=168.9*
CCOC(=O)c1cnc2cc3c(cn2c1=O)CCCC3	3.8	1.6	-1.7	-11.1	0.1	.	.
